Experimental data taken from ChEMBL document CHEMBL3044653, “Synthesis and herbicidal activity of 2-(substituted phenoxyacetoxy)alkyl-5,5-dimethyl-1,3,2-dioxaphosphinan-2-one” (J Agric Food Chem, 2012).

What was measured:
Brassica juncea [1] = assay: Post-emergence herbicidal activity against Brassica juncea assessed as inhibition at 75 g/hectare by green house assay; assay type: functional
Chenopodium album [2] = assay: Post-emergence herbicidal activity against Chenopodium album assessed as inhibition at 75 g/hectare by green house assay; assay type: functional
[3] = test system: Brassica rapa subsp. oleifera; assay: Post-emergence herbicidal activity against Brassica rapa subsp. oleifera assessed as inhibition at 75 g/hectare by green house assay; assay type: functional
Brassica oleracea [4] = assay: Post-emergence herbicidal activity against Brassica oleracea assessed as inhibition at 75 g/hectare by green house assay; assay type: functional
Pontederia vaginalis [5] = assay: Post-emergence herbicidal activity against Monochoria vaginalis assessed as inhibition at 75 g/hectare by green house assay; assay type: functional
Ammannia baccifera [6] = assay: Post-emergence herbicidal activity against Ammannia baccifera assessed as inhibition at 75 g/hectare by green house assay; assay type: functional
Radish [7] = assay: Post-emergence herbicidal activity against Raphanus sativus (radish) assessed as inhibition at 75 g/hectare by green house assay; assay type: functional
Ipomoea nil [8] = assay: Post-emergence herbicidal activity against Ipomoea nil (Japanese morning glory) assessed as inhibition at 75 g/hectare by green house assay; assay type: functional
[9] = test system: Brassica rapa subsp. chinensis; assay: Post-emergence herbicidal activity against Brassica rapa subsp. chinensis assessed as inhibition at 75 g/hectare by green house assay; assay type: functional
Amaranthus retroflexus [10] = assay: Post-emergence herbicidal activity against Amaranthus retroflexus assessed as inhibition at 75 g/hectare by green house assay; assay type: functional
Brassica juncea [11] = assay: Post-emergence herbicidal activity against Brassica juncea assessed as inhibition at 150 g/hectare by green house assay; assay type: functional
Chenopodium album [12] = assay: Post-emergence herbicidal activity against Chenopodium album assessed as inhibition at 150 g/hectare by green house assay; assay type: functional
[13] = test system: Brassica rapa subsp. oleifera; assay: Post-emergence herbicidal activity against Brassica rapa subsp. oleifera assessed as inhibition at 150 g/hectare by green house assay; assay type: functional
Brassica oleracea [14] = assay: Post-emergence herbicidal activity against Brassica oleracea assessed as inhibition at 150 g/hectare by green house assay; assay type: functional
Pontederia vaginalis [15] = assay: Post-emergence herbicidal activity against Monochoria vaginalis assessed as inhibition at 150 g/hectare by green house assay; assay type: functional
Ammannia baccifera [16] = assay: Post-emergence herbicidal activity against Ammannia baccifera assessed as inhibition at 150 g/hectare by green house assay; assay type: functional
Radish [17] = assay: Post-emergence herbicidal activity against Raphanus sativus (radish) assessed as inhibition at 150 g/hectare by green house assay; assay type: functional
Ipomoea nil [18] = assay: Post-emergence herbicidal activity against Ipomoea nil (Japanese morning glory) assessed as inhibition at 150 g/hectare by green house assay; assay type: functional
Amaranthus retroflexus [19] = assay: Post-emergence herbicidal activity against Amaranthus retroflexus assessed as inhibition at 150 g/hectare by green house assay; assay type: functional
[20] = test system: Brassica rapa subsp. chinensis; assay: Post-emergence herbicidal activity against Brassica rapa subsp. chinensis assessed as inhibition at 150 g/hectare by green house assay; assay type: functional
Triticum aestivum = assay: Toxicity in Triticum aestivum (wheat) plant assessed as inhibition at 150 g/hectare; assay type: organism-based; conditions: in vivo
Summary of the method: (§1)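 For crop selectivity, conventional crop varieties were planted in 12 cm diameter plots and given a postemergence treatment at 150 g ai/ha. Injury was scored as percent inhibition, with 0–10% classed as safe to the crop.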

Brassica napus = assay: Toxicity in Brassica napus (oilseed rape) assessed as inhibition at 150 g/hectare; assay type: functional; summary of the method: as §1
Gossypium hirsutum = assay: Toxicity in Gossypium hirsutum (cotton) plant assessed as inhibition at 150 g/hectare; assay type: organism-based; conditions: in vivo; summary of the method: as §1
Glycine max = assay: Toxicity in Glycine max (soybean) plant assessed as inhibition at 150 g/hectare; assay type: organism-based; conditions: in vivo; summary of the method: as §1
Zea mays = assay: Toxicity in Zea mays (maize) plant assessed as inhibition at 150 g/hectare; assay type: organism-based; conditions: in vivo; summary of the method: as §1
Oryza sativa = assay: Toxicity in Oryza sativa (rice) plant assessed as inhibition at 150 g/hectare; assay type: organism-based; conditions: in vivo; summary of the method: as §1
Eclipta prostrata [21] = assay: Post-emergence herbicidal activity against Eclipta prostrata assessed as inhibition at 75 g/hectare treated at two-leaf stage by green house assay; assay type: functional
Summary of the method: (§2)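 Greenhouse postemergence spray of diluted formulation solutions onto broadleaf weeds at the two-leaf stage. Primary screen at 150 g ai/ha, with selected compounds retested at 75 and 37.5 g ai/ha. Abutilon was tested at 150 g ai/ha only. Read-out is percent herbicidal damage relative to an untreated control.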

Eclipta prostrata [22] = assay: Post-emergence herbicidal activity against Eclipta prostrata assessed as inhibition at 37.5 g/hectare treated at two-leaf stage by green house assay; assay type: functional; summary of the method: as §2
Amaranthus retroflexus [23] = assay: Post-emergence herbicidal activity against Amaranthus retroflexus assessed as inhibition at 37.5 g/hectare treated at two-leaf stage by green house assay; assay type: functional; summary of the method: as §2
Amaranthus retroflexus [24] = assay: Post-emergence herbicidal activity against Amaranthus retroflexus assessed as inhibition at 75 g/hectare treated at two-leaf stage by green house assay; assay type: functional; summary of the method: as §2
Brassica juncea [25] = assay: Post-emergence herbicidal activity against Brassica juncea assessed as inhibition at 75 g/hectare treated at two-leaf stage by green house assay; assay type: functional; summary of the method: as §2
Brassica juncea [26] = assay: Post-emergence herbicidal activity against Brassica juncea assessed as inhibition at 37.5 g/hectare treated at two-leaf stage by green house assay; assay type: functional; summary of the method: as §2
Digitaria sanguinalis [27] = assay: Post-emergence herbicidal activity against Digitaria sanguinalis (hairy crabgrass) assessed as inhibition at 75 g/hectare treated at one-leaf stage by green house assay; assay type: functional
Summary of the method: (§3)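 Monocot weeds were sprayed postemergence in the greenhouse at the one-leaf stage with diluted formulation solutions. Primary dose was 150 g ai/ha, with follow-up doses of 75 and 37.5 g ai/ha for selected compounds. Activity is scored as percent herbicidal damage compared with an untreated control.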

Digitaria sanguinalis [28] = assay: Post-emergence herbicidal activity against Digitaria sanguinalis (hairy crabgrass) assessed as inhibition at 37.5 g/hectare treated at one-leaf stage by green house assay; assay type: functional; summary of the method: as §3
Setaria viridis [29] = assay: Post-emergence herbicidal activity against Setaria viridis (green foxtail) assessed as inhibition at 75 g/hectare treated at one-leaf stage by green house assay; assay type: functional; summary of the method: as §3
Setaria viridis [30] = assay: Post-emergence herbicidal activity against Setaria viridis (green foxtail) assessed as inhibition at 37.5 g/hectare treated at one-leaf stage by green house assay; assay type: functional; summary of the method: as §3
Echinochloa crus-galli [31] = assay: Post-emergence herbicidal activity against Echinochloa crus-galli (barnyard grass) assessed as inhibition at 75 g/hectare treated at one-leaf stage by green house assay; assay type: functional; summary of the method: as §3
Echinochloa crus-galli [32] = assay: Post-emergence herbicidal activity against Echinochloa crus-galli (barnyard grass) assessed as inhibition at 37.5 g/hectare treated at one-leaf stage by green house assay; assay type: functional; summary of the method: as §3
Eclipta prostrata [33] = assay: Post-emergence herbicidal activity against Eclipta prostrata assessed as inhibition at 150 g/hectare treated at two-leaf stage by green house assay; assay type: functional; summary of the method: as §2
Amaranthus retroflexus [34] = assay: Post-emergence herbicidal activity against Amaranthus retroflexus assessed as inhibition at 150 g/hectare treated at two-leaf stage by green house assay; assay type: functional; summary of the method: as §2
Brassica juncea [35] = assay: Post-emergence herbicidal activity against Brassica juncea assessed as inhibition at 150 g/hectare treated at two-leaf stage by green house assay; assay type: functional; summary of the method: as §2
Abutilon theophrasti = assay: Post-emergence herbicidal activity against Abutilon theophrasti (velvetleaf) assessed as inhibition at 150 g/hectare treated at two-leaf stage by green house assay; assay type: functional; summary of the method: as §2
Digitaria sanguinalis [36] = assay: Post-emergence herbicidal activity against Digitaria sanguinalis (hairy crabgrass) assessed as inhibition at 150 g/hectare treated at one-leaf stage by green house assay; assay type: functional; summary of the method: as §3
Echinochloa crus-galli [37] = assay: Post-emergence herbicidal activity against Echinochloa crus-galli (barnyard grass) assessed as inhibition at 150 g/hectare treated at one-leaf stage by green house assay; assay type: functional; summary of the method: as §3
Setaria viridis [38] = assay: Post-emergence herbicidal activity against Setaria viridis (green foxtail) assessed as inhibition at 150 g/hectare treated at one-leaf stage by green house assay; assay type: functional; summary of the method: as §3

SMILES: O=C(O)CNCP(=O)(O)O [GLYPHOSATE]
- inhibition at 75 g/ha (Brassica juncea [1]): 30%
- inhibition at 75 g/ha (Chenopodium album [2]): 70%
- inhibition at 75 g/ha [3]: 100%
- inhibition at 75 g/ha (Brassica oleracea [4]): 70%
- inhibition at 75 g/ha (Pontederia vaginalis [5]): 100%
- inhibition at 75 g/ha (Ammannia baccifera [6]): 100%
- inhibition at 75 g/ha (Radish [7]): 60%
- inhibition at 75 g/ha (Ipomoea nil [8]): 60%
- inhibition at 75 g/ha [9]: 70%
- inhibition at 75 g/ha (Amaranthus retroflexus [10]): 90%
- inhibition at 150 g/ha (Brassica juncea [11]): 80%
- inhibition at 150 g/ha (Chenopodium album [12]): 90%
- inhibition at 150 g/ha [13]: 100%
- inhibition at 150 g/ha (Brassica oleracea [14]): 80%
- inhibition at 150 g/ha (Pontederia vaginalis [15]): 100%
- inhibition at 150 g/ha (Ammannia baccifera [16]): 100%
- inhibition at 150 g/ha (Radish [17]): 65%
- inhibition at 150 g/ha (Ipomoea nil [18]): 60%
- inhibition at 150 g/ha (Amaranthus retroflexus [19]): 90%
- inhibition at 150 g/ha [20]: 80%

SMILES: Cc1cc(Cl)ccc1OCC(=O)OC(C)P1(=O)OCC(C)(C)CO1 (stereo unspecified)
- inhibition (INH) (Triticum aestivum): 0%
- inhibition at 150 g/ha (Brassica napus): 40%
- inhibition (INH) (Gossypium hirsutum): 20%
- inhibition (INH) (Glycine max): 20%
- inhibition (INH) (Zea mays): 0%
- inhibition (INH) (Oryza sativa): 10%
- inhibition at 75 g/ha (Brassica juncea [1]): 100%
- inhibition at 75 g/ha (Chenopodium album [2]): 70%
- inhibition at 75 g/ha (Pontederia vaginalis [5]): 100%
- inhibition at 75 g/ha (Ammannia baccifera [6]): 100%
- inhibition at 75 g/ha (Radish [7]): 80%
- inhibition at 75 g/ha (Ipomoea nil [8]): 100%
- inhibition at 75 g/ha [9]: 70%
- inhibition at 75 g/ha (Amaranthus retroflexus [10]): 100%
- inhibition at 150 g/ha (Brassica juncea [11]): 100%
- inhibition at 150 g/ha (Chenopodium album [12]): 75%
- inhibition at 150 g/ha (Pontederia vaginalis [15]): 100%
- inhibition at 150 g/ha (Ammannia baccifera [16]): 100%
- inhibition at 150 g/ha (Radish [17]): 80%
- inhibition at 150 g/ha (Ipomoea nil [18]): 100%
- inhibition at 150 g/ha (Amaranthus retroflexus [19]): 100%
- inhibition at 150 g/ha [20]: 80%
- inhibition at 75 g/ha (Eclipta prostrata [21]): 85%
- inhibition at 37.5 g/ha (Eclipta prostrata [22]): 80%
- inhibition at 37.5 g/ha (Amaranthus retroflexus [23]): 80%
- inhibition at 75 g/ha (Amaranthus retroflexus [24]): 100%
- inhibition at 75 g/ha (Brassica juncea [25]): 100%
- inhibition at 37.5 g/ha (Brassica juncea [26]): 80%
- inhibition at 75 g/ha (Digitaria sanguinalis [27]): 0%
- inhibition at 37.5 g/ha (Digitaria sanguinalis [28]): 0%
- inhibition at 75 g/ha (Setaria viridis [29]): 0%
- inhibition at 37.5 g/ha (Setaria viridis [30]): 0%
- inhibition at 75 g/ha (Echinochloa crus-galli [31]): 0%
- inhibition at 37.5 g/ha (Echinochloa crus-galli [32]): 0%
- inhibition at 150 g/ha (Eclipta prostrata [33]): 90%
- inhibition at 150 g/ha (Amaranthus retroflexus [34]): 100%
- inhibition at 150 g/ha (Brassica juncea [35]): 100%
- inhibition at 150 g/ha (Abutilon theophrasti): 100%
- inhibition at 150 g/ha (Digitaria sanguinalis [36]): 0%
- inhibition at 150 g/ha (Echinochloa crus-galli [37]): 30%
- inhibition at 150 g/ha (Setaria viridis [38]): 0%
